Test results published in ChEMBL document CHEMBL5058577, “EUbOPEN Chemogenomics Library 2 (Multiplex)” (2022).

Tested on: Fibroblast
Assay: Multiplex assay against human fibroblast
Assay type: toxicity, cell-based
Method in brief: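 Cells stained live at seeding with Hoechst33342, BioTracker Green Microtubule Cytoskeleton Dye, MitoTracker Red and Annexin V Alexa Fluor 680 were imaged on a CQ1 microscope at 37°C and 5% CO2 after compound addition. Their classification by CellPathfinder machine-learning gating ran from Hoechst high-intensity objects versus normal cells, to healthy, pyknosed or fragmented nuclei among normal cells, to mitotic or apoptotic among pyknosed cells. Tubulin, mitochondrial-mass and membrane-permeability phenotypes are per cents of healthy-nucleus cells.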

[1] = 12 h, 1 µM, compound concentration 1 uM, replicate 1
[2] = 12 h, 1 µM, compound concentration 1 uM, replicate 2
[3] = 12 h, 10 µM, compound concentration 10 uM, replicate 1
[4] = 12 h, 10 µM, compound concentration 10 uM, replicate 2
[5] = 24 h, 1 µM, compound concentration 1 uM, replicate 1
[6] = 24 h, 1 µM, compound concentration 1 uM, replicate 2
[7] = 24 h, 10 µM, compound concentration 10 uM, replicate 1
[8] = 24 h, 10 µM, compound concentration 10 uM, replicate 2
[9] = 48 h, 1 µM, compound concentration 1 uM, replicate 1
[10] = 48 h, 1 µM, compound concentration 1 uM, replicate 2
[11] = 48 h, 10 µM, compound concentration 10 uM, replicate 1
[12] = 48 h, 10 µM, compound concentration 10 uM, replicate 2

Compound: Cl.NCCc1ccc(O)c(O)c1 [DOPAMINE HYDROCHLORIDE]
- Population Apoptotic (%) [1]: 42%
- Population Fragmented Nuclei (%) [1]: 13%
- Population Healthy Nuclei (%) [1]: 63%
- Population Hoechst High Intensity Objects (%) [1]: 1%
- Population Membrane Permeable-Phenotype (%) [1]: 0%
- Population Mitochondria Different-Phenotype (%) [1]: 1%
- Population Mitotic Cells (%) [1]: 57%
- Population Normal (%) [1]: 98%
- Population Pyknosed Nuclei (%) [1]: 23%
- Population Tubulin-Different-Phenotype (%) [1]: 34%
- Total Cell Count [1]: 115
- Population Apoptotic (%) [2]: 44%
- Population Fragmented Nuclei (%) [2]: 34%
- Population Healthy Nuclei (%) [2]: 40%
- Population Membrane Permeable-Phenotype (%) [2]: 4%
- Population Mitochondria Different-Phenotype (%) [2]: 6%
- Population Mitotic Cells (%) [2]: 55%
- Population Pyknosed Nuclei (%) [2]: 24%
- Population Tubulin-Different-Phenotype (%) [2]: 45%
- Total Cell Count [2]: 152
- Population Apoptotic (%) [3]: 56%
- Population Fragmented Nuclei (%) [3]: 14%
- Population Healthy Nuclei (%) [3]: 62%
- Population Hoechst High Intensity Objects (%) [3]: 3%
- Population Membrane Permeable-Phenotype (%) [3]: 0%
- Population Mitochondria Different-Phenotype (%) [3]: 3%
- Population Mitotic Cells (%) [3]: 43%
- Population Normal (%) [3]: 96%
- Population Pyknosed Nuclei (%) [3]: 23%
- Population Tubulin-Different-Phenotype (%) [3]: 14%
- Total Cell Count [3]: 135
- Population Apoptotic (%) [4]: 41%
- Population Fragmented Nuclei (%) [4]: 35%
- Population Healthy Nuclei (%) [4]: 40%
- Population Hoechst High Intensity Objects (%) [4]: 4%
- Population Membrane Permeable-Phenotype (%) [4]: 6%
- Population Mitochondria Different-Phenotype (%) [4]: 6%
- Population Mitotic Cells (%) [4]: 58%
- Population Normal (%) [4]: 95%
- Population Tubulin-Different-Phenotype (%) [4]: 44%
- Total Cell Count [4]: 127
- Population Apoptotic (%) [5]: 55%
- Population Fragmented Nuclei (%) [5]: 14%
- Population Healthy Nuclei (%) [5]: 69%
- Population Hoechst High Intensity Objects (%) [5]: 0%
- Population Membrane Permeable-Phenotype (%) [5]: 1%
- Population Mitochondria Different-Phenotype (%) [5]: 1%
- Population Mitotic Cells (%) [5]: 44%
- Population Normal (%) [5]: 99%
- Population Pyknosed Nuclei (%) [5]: 16%
- Population Tubulin-Different-Phenotype (%) [5]: 31%
- Total Cell Count [5]: 112
- Population Apoptotic (%) [6]: 51%
- Population Fragmented Nuclei (%) [6]: 34%
- Population Healthy Nuclei (%) [6]: 47%
- Population Hoechst High Intensity Objects (%) [6]: 2%
- Population Membrane Permeable-Phenotype (%) [6]: 7%
- Population Mitochondria Different-Phenotype (%) [6]: 0%
- Population Mitotic Cells (%) [6]: 48%
- Population Normal (%) [6]: 97%
- Population Pyknosed Nuclei (%) [6]: 18%
- Population Tubulin-Different-Phenotype (%) [6]: 37%
- Total Cell Count [6]: 150
- Population Apoptotic (%) [7]: 55%
- Population Fragmented Nuclei (%) [7]: 16%
- Population Healthy Nuclei (%) [7]: 69%
- Population Hoechst High Intensity Objects (%) [7]: 2%
- Population Membrane Permeable-Phenotype (%) [7]: 1%
- Population Mitochondria Different-Phenotype (%) [7]: 5%
- Population Mitotic Cells (%) [7]: 44%
- Population Normal (%) [7]: 97%
- Population Pyknosed Nuclei (%) [7]: 13%
- Population Tubulin-Different-Phenotype (%) [7]: 22%
- Total Cell Count [7]: 136
- Population Apoptotic (%) [8]: 47%
- Population Fragmented Nuclei (%) [8]: 37%
- Population Healthy Nuclei (%) [8]: 46%
- Population Hoechst High Intensity Objects (%) [8]: 3%
- Population Membrane Permeable-Phenotype (%) [8]: 3%
- Population Mitochondria Different-Phenotype (%) [8]: 7%
- Population Mitotic Cells (%) [8]: 52%
- Population Normal (%) [8]: 96%
- Population Pyknosed Nuclei (%) [8]: 15%
- Population Tubulin-Different-Phenotype (%) [8]: 56%
- Total Cell Count [8]: 126
- Population Apoptotic (%) [9]: 36%
- Population Fragmented Nuclei (%) [9]: 22%
- Population Healthy Nuclei (%) [9]: 66%
- Population Hoechst High Intensity Objects (%) [9]: 6%
- Population Membrane Permeable-Phenotype (%) [9]: 1%
- Population Mitochondria Different-Phenotype (%) [9]: 2%
- Population Mitotic Cells (%) [9]: 63%
- Population Normal (%) [9]: 93%
- Population Pyknosed Nuclei (%) [9]: 10%
- Population Tubulin-Different-Phenotype (%) [9]: 28%
- Total Cell Count [9]: 110
- Population Apoptotic (%) [10]: 38%
- Population Fragmented Nuclei (%) [10]: 33%
- Population Healthy Nuclei (%) [10]: 52%
- Population Membrane Permeable-Phenotype (%) [10]: 5%
- Population Mitochondria Different-Phenotype (%) [10]: 3%
- Population Mitotic Cells (%) [10]: 61%
- Population Pyknosed Nuclei (%) [10]: 14%
- Population Tubulin-Different-Phenotype (%) [10]: 43%
- Total Cell Count [10]: 159
- Population Apoptotic (%) [11]: 87%
- Population Fragmented Nuclei (%) [11]: 21%
- Population Healthy Nuclei (%) [11]: 66%
- Population Hoechst High Intensity Objects (%) [11]: 4%
- Population Membrane Permeable-Phenotype (%) [11]: 0%
- Population Mitochondria Different-Phenotype (%) [11]: 4%
- Population Mitotic Cells (%) [11]: 12%
- Population Normal (%) [11]: 95%
- Population Pyknosed Nuclei (%) [11]: 11%
- Population Tubulin-Different-Phenotype (%) [11]: 25%
- Total Cell Count [11]: 141
- Population Apoptotic (%) [12]: 90%
- Population Fragmented Nuclei (%) [12]: 31%
- Population Healthy Nuclei (%) [12]: 60%
- Population Hoechst High Intensity Objects (%) [12]: 0%
- Population Membrane Permeable-Phenotype (%) [12]: 7%
- Population Mitotic Cells (%) [12]: 10%
- Population Normal (%) [12]: 99%
- Population Pyknosed Nuclei (%) [12]: 8%
- Population Tubulin-Different-Phenotype (%) [12]: 56%
- Total Cell Count [12]: 116
